Test results taken from PMC5908246 (Cell reports, 2018).
“Also recorded” adds a separate entry of the source. Read-outs that look alike come from different tables or passages of the source. No end group written: not given here.

Tests used:
[1] = target: Med15 activator-binding domain 1 (ABD1) (S. cerevisiae (yeast)) (UniProt P19659); assay: ITC
[2] = target: Gcn4 tAD (residues 1–134) labeled with Oregon Green 488 (S. cerevisiae) (UniProt P03069); assay: fluorescence polarisation
[3] = target: Gcn4 N-terminal activation domain (nAD; residues 1–100) (S. cerevisiae) (UniProt P03069); assay: ITC
[4] = target: Gcn4 cAD (residues 101–134) labeled with Oregon Green 488 (S. cerevisiae) (UniProt P03069); assay: fluorescence polarisation
Med15 ABD1 [5] = target: T1, Med15 ABD1 (Saccharomyces cerevisiae, UniProt P19659); conditions: ref Brzovic et al., 2011; cited from earlier work
T1 sequence (P19659 158-238 limits assumed): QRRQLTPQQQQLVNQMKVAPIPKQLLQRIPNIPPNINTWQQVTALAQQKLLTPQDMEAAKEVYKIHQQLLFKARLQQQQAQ

Med15 KIX = target: T2, Med15 KIX (Saccharomyces cerevisiae, UniProt P19659); conditions: FP; Oregon Green 488-labeled Gcn4 peptide; ref Herbig et al., 2010; cited from earlier work
T2 sequence (P19659 6-91): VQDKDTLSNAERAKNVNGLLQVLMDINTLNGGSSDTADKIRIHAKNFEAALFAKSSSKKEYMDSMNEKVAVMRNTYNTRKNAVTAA

Med15 ABD1 [6] = target: T1, Med15 ABD1; assay: NMR competition: unlabeled cAD added to 15N-tAD + ABD1; type: binding, S. cerevisiae; conditions: (1H,15N)-HSQC
Med15 ABD3 [7] = target: T3, Med15 ABD3 (Saccharomyces cerevisiae, UniProt P19659); assay: ITC binding, Med15 ABD3; parameters: species or system S. cerevisiae; conditions: 20 mM KH2PO4 (pH 7.5), 200 mM KCl; for Kd: nAD 0.111 mM vs ABD3 1.12 mM, ABD3 0.236 mM vs cAD 2.35 mM, single binding site model
T3 sequence (P19659 484-651): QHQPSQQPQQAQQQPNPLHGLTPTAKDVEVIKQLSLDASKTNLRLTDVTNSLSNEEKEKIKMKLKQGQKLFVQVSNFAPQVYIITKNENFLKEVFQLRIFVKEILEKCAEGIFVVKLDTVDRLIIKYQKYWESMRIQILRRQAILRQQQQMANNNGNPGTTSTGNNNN
Summary of the method: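 ITC was run on a MicroCal ITC200 in 20 mM KH2PO4 (pH 7.5), 200 mM KCl. In one run, Gcn4 nAD in the cell (0.111 mM) was titrated with Med15 ABD3 from the syringe (1.12 mM). In the other, ABD3 in the cell (0.236 mM) was titrated with Gcn4 cAD (2.35 mM). Data were fitted with a single binding site model.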

Med15 ABD2 [8] = target: T4, Med15 ABD2 (Saccharomyces cerevisiae, UniProt P19659); assay: Fluorescence polarization binding, Med15 ABD2; parameters: species or system S. cerevisiae
T4 sequence (P19659 277-368): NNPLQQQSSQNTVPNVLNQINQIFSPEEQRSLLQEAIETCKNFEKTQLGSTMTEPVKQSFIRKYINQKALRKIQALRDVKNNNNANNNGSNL
Summary of the method: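 Gcn4 AD peptides (nAD, cAD, tAD) labelled with Oregon Green 488 were titrated with Med15 ABD2, giving 15 concentrations spanning 0–250 μM for tAD. Proteins were size-exclusion purified into 20 mM KH2PO4 (pH 7.5), 200 mM KCl. Polarization was measured on a Beacon 2000. Kd was fitted with a one-site total binding model including a nonspecific term and background.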

Med15 ABD2 [9] = target: T4, Med15 ABD2; assay: ITC binding, Med15 ABD2; parameters: species or system S. cerevisiae; conditions: 20 mM KH2PO4 (pH 7.5), 200 mM KCl, nAD 0.111 mM vs ABD2 1.60 mM, ABD2 0.224 mM vs cAD 2.35 mM, not measurable due to weak binding or low heats of binding
Med15 ABD1 [10] = target: T1, Med15 ABD1; conditions: ITC; 20 mM KH2PO4 (pH 7.5), 200 mM KCl; cAD; ref Brzovic et al., 2011; cited from earlier work
individual Med15 ABDs = assay: ITC and/or FP binding to individual Med15 ABDs; parameters: species or system S. cerevisiae
Summary of the method: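 Med15 ABD and Gcn4 AD proteins came from E. coli BL21(DE3) RIL and were polished by size exclusion into 20 mM KH₂PO₄ (pH 7.5), 200 mM KCl; concentrations were set by UV-Vis. FP used Oregon Green 488-labelled Gcn4 peptides, with 15 Med15 concentrations (0–250 µM) against tAD and 0–225 µM ABD3 against cAD. FP data were fit to a one-site total binding model with a nonspecific term. ITC data were fit to a single-site model.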

Med15 ABD123 [11] = target: T5, Med15 ABD123 (Saccharomyces cerevisiae, UniProt P19659, DEL239-272/DEL373-483); assay: Fluorescence polarization binding, Med15 ABD123; parameters: species or system S. cerevisiae; conditions: tAD binding to ABD123
T5 sequence (P19659 with tags, fused parts or gaps DEL239-272/DEL373-483): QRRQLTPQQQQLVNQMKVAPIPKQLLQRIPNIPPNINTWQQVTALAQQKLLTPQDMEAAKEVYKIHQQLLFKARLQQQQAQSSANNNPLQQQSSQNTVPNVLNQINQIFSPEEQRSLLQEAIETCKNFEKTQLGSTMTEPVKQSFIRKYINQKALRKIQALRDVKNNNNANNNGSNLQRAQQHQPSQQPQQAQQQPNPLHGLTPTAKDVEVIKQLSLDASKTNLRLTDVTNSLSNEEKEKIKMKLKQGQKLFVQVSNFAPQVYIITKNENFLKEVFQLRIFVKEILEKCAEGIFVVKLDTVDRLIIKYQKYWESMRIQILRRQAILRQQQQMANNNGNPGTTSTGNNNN
Summary of the method: (§1)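 Gcn4 tAD peptide labelled with Oregon Green 488 was titrated with 15 Med15 concentrations spanning 0–250 μM (ABD123 or KIX123). Proteins were in 20 mM KH2PO4 (pH 7.5), 200 mM KCl. Polarization was read on a Beacon 2000. Kd came from non-linear regression to a one-site total binding model (Bmax·X/(Kd+X) + NS·X + background).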

Med15 KIX123 = assay: Fluorescence polarization binding, Med15 KIX123; parameters: species or system S. cerevisiae; conditions: KIX123 vs ABD123
Summary of the method: as §1

[12] = tested on: Med15 KIX domain (in KIX123); assay: EDC crosslinking-MS, KIX123-tAD, links to KIX; type: binding, S. cerevisiae; conditions: EDC 7.5 mM, Sulfo-NHS 2 mM, 2 hr, room temperature; Gcn4 1–140
Summary of the method: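 Gcn4 AD and KIX123 were purified by size exclusion into PBS (pH 7.2) and cross-linked for 2 hr at room temperature. Samples were reduced (50 mM TCEP, 8 M urea, 37°C, 15 min), alkylated (15 mM iodoacetamide, dark, 37°C, 1 hr), diluted 10-fold in 100 mM ammonium bicarbonate and digested overnight at 37°C with trypsin (1:15 w/w). After C18 cleanup, peptides were run on an Orbitrap Elite with HCD and a 90 min 5–40% ACN gradient. pLink and Nexus searches used 5% FDR, and a crosslink required ≥4 consecutive b/y ions per peptide.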

Med15 ABD1 [13] = target: T1, Med15 ABD1; assay: NMR secondary structure propensity upon binding ABD1; parameters: species or system S. cerevisiae; conditions: bound to ABD1; backbone chemical shifts, ncSPC; 25°C
Summary of the method: (§2)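 ¹³C,¹⁵N-labelled Gcn4 nAD was titrated with unlabelled Med15 ABD at ~200 μM labelled sample. Bound-state assignments were checked by triple-resonance experiments. Secondary structure propensity came from backbone chemical shifts via ncSPC.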

Med15 ABD3 [14] = target: T3, Med15 ABD3; conditions: FP; Oregon Green 488-labeled Gcn4 peptide; ref Herbig et al., 2010; cited from earlier work
Med15 ABD1 [15] = target: T1, Med15 ABD1; conditions: FP; Oregon Green 488-labeled Gcn4 peptide; ref Herbig et al., 2010; cited from earlier work
Med15 ABD123 [16] = target: T5, Med15 ABD123; conditions: FP; Oregon Green 488-labeled Gcn4 peptide; ref Herbig et al., 2010; cited from earlier work
Med15 ABD1 [17] = target: T1, Med15 ABD1; assay: ITC binding, Med15 ABD1; parameters: species or system S. cerevisiae; conditions: 200 mM KCl
Summary of the method: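 ITC was run on a MicroCal ITC200 in 20 mM KH2PO4 (pH 7.5), 200 mM KCl. Med15 ABD1 in the cell (0.150 mM) was titrated with Gcn4 nAD from the syringe (1.50 mM). Thermodynamic parameters came from a single binding site model fit.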

Med15 ABD2 [18] = target: T4, Med15 ABD2; conditions: FP; Oregon Green 488-labeled Gcn4 peptide; ref Herbig et al., 2010; cited from earlier work
Med15 ABD2 [19] = target: T4, Med15 ABD2; assay: NMR secondary structure propensity upon binding ABD2; parameters: species or system S. cerevisiae; conditions: bound to ABD2, saturating; backbone chemical shifts, ncSPC; 25°C
Summary of the method: as §2

## Gcn4 N-terminal activation domain (nAD; residues 1–100) (from UniProt P03069 1-100) (domain or fragment)
[1]
  Kd: 10.8 µM
  dH: 2.45 kcal/mol

## Med15 158–651 Δ239–272, Δ373–483 (ABD123) (from UniProt P19659 158-651) (domain or fragment)
[2]
  Kd: 0.109 µM

## Med15 activator-binding domain 1 (ABD1) (from UniProt P19659 158-238) (domain or fragment)
[2]
  Kd: 2.66 µM

## Med15 activator-binding domain 2 (ABD2; residues 277–368) (from UniProt P19659 277-368) (domain or fragment)
[2]
  Kd: 19.5 µM

## Med15 activator-binding domain 3 (ABD3; Med15 484–651) (from UniProt P19659 484-651) (domain or fragment)
[3]
  Kd: 23.9 µM
  dH: 7.02 kcal/mol
[4]
  Kd: 13.9 µM
[2]
  Kd: 4.4 µM

## STDSTPMFEYENLEDNSKEWTSLFDNDIPVTTDD [cAD]
Med15 ABD1 [5]
  helical structure upon ABD1 binding, residues 117–125: adopt helical structure
Med15 KIX
  Kd: neither nAD nor cAD showed detectable KIX binding; also recorded: unable to measure
Med15 ABD1 [6]
  competition with 15N-tAD for ABD1: cAD can compete off both cAD and nAD residues
Med15 ABD3 [7]
  Kd: unable to measure
Med15 ABD2 [8]
  weaker binding (cAD to ABD2) than the other pairwise interactions: ~ 10 fold
Med15 ABD2 [8]; compared with nAD or tAD
  affinity for ABD2 (in words): substantially weaker affinity
Med15 ABD2 [9]
  Kd: unable to measure
Med15 ABD1 [10]
  ΔS: 4.58 cal/mol/deg

B1: tAD: tandem AD polypeptide, Gcn4 residues 1–134 (1–140 in crosslinking) (protein, UniProt P03069 1-134, looked up, fragment)
chain: MSEYQPSLFALNPMGFSPLDGSKSTNENVSASTSTAKPMVGQLIFDKFIKTEEDPIIKQDTPSNLDFDFALPQTATAPDAKTVLPIPELDDAVVESFFSSSTDSTPMFEYENLEDNSKEWTSLFDNDIPVTTDD
Individual Med15 ABDs
  affinity for individual ABDs (in words): affinity close to the stronger of the individual nAD or cAD interactions
Med15 ABD123 [11]
  higher affinity than the strongest piecemeal interaction: about 20 fold
Med15 KIX123
  increase of Gcn4 affinity by presence of KIX along with ABD1,2,3: ~ 30%

B2: nAD: N-terminal activation domain of Gcn4, residues 1–100 (protein, UniProt P03069 1-100, looked up, fragment)
chain: MSEYQPSLFALNPMGFSPLDGSKSTNENVSASTSTAKPMVGQLIFDKFIKTEEDPIIKQDTPSNLDFDFALPQTATAPDAKTVLPIPELDDAVVESFFSS
[12]
  crosslinks to Med15 KIX domain: crosslinks extensively to Gcn4 in the large complex, mainly to nAD
Med15 ABD1 [13]
  helical content of the other three nAD hydrophobic clusters: < 20%
Med15 ABD3 [14]
  Kd: 2.6 ± 0.4 µM
Med15 ABD1 [15]
  Kd: 3.3 ± 0.5 µM
Med15 ABD123 [16]
  Kd: 0.36 ± 0.02 µM
Med15 KIX
  Kd: neither nAD nor cAD showed detectable KIX binding; also recorded: unable to measure
Med15 ABD1 [17]; 20 mM KH2PO4 (pH 7.5), nAD
  ΔH: 2,454 ± 78 cal/mol
  ΔS: 31.0 cal/mol/deg
Med15 ABD1 [17]; Microcal ITC200, 20 mM KH2PO4 (pH 7.5), cell ABD1 0.150 mM, syringe nAD 1.50 mM, single binding site model
  Kd: 10.8 ± 1.5 µM
Med15 ABD2 [18]
  Kd: 21.8 ± 3.8 µM
Med15 ABD2 [19]
  helical content of C-terminal hydrophobic cluster (residues 94–98): ~ 25%
Med15 ABD3 [7]
  ΔH: 7,015 ± 221 cal/mol
  Kd: 23.9 ± 2 µM
Med15 ABD2 [9]
  Kd: unable to measure
